From article PMC6893084 (Journal of thrombosis and haemostasis : JTH, 2019)
Values joined by “and” are separate entries in the source; they are usually repeats but may differ in a detail not shown here. Equal entries are not always repeated. Where two headings read alike, the source gives them in different places.

Key:
[1] = target: SCI–FXIa complex (Homo sapiens, UniProt P03951); assay: In vitro reversibility of SCI inhibition of FXIa by antidotes, S-2366 hydrolysis; type: biochemical; conditions: for restoration potency (EC50) / restoration yield (ΔY) of FXIa activity: FXIa inhibited by 2 μM of SCI, pH 7.4, 37 °C
Sequence of SCI–FXIa complex (P03951 388-625 limits assumed): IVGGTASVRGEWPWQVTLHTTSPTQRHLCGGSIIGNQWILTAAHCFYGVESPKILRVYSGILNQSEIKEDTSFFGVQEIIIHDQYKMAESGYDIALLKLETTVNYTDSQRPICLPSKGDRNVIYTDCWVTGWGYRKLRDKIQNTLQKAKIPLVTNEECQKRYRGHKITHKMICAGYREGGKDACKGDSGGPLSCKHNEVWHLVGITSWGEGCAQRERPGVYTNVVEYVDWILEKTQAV
Sequence of SCI–FXIa complex (P03951 19-387 limits assumed): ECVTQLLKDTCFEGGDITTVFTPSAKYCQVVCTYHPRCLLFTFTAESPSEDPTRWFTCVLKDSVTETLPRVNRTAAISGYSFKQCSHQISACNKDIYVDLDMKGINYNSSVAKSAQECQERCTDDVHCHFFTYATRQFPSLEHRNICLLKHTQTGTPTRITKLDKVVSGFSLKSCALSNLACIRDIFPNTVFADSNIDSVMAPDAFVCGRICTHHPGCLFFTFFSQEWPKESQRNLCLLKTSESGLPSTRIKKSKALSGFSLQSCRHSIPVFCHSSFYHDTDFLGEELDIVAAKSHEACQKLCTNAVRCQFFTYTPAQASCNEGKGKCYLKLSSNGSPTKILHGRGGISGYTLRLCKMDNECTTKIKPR

[2] = Maximum tolerated dose
[3] = test system: human whole blood; assay: Thromboelastography; conditions: ex vivo
Procedure, shortened: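 Citrated human whole blood with varying levels of test compound or enoxaparin was recalcified with CaCl2 to start clotting. The cup oscillated through a 4° 45ˋ angle at 0.1 Hz. Reaction time (min), angle (deg), maximum amplitude and shear elastic modulus were recorded automatically.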

[4] = target: T1, DEGR-FXIa (Homo sapiens, UniProt P03951); assay: Acrylamide quenching of dansyl fluorescence of DEGR-FXIa; type: binding; conditions: 2 μM SCI; acrylamide 0–800 mM
T1 sequence (P03951 388-625 limits assumed): as the sequence (P03951 388-625 limits assumed) above
T1 sequence (P03951 19-387 limits assumed): as the sequence (P03951 19-387 limits assumed) above
Procedure, shortened: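 Dansyl-labelled active-site-blocked human FXIa (DEGR-FXIa) in 20 mM Tris-HCl, pH 7.4, 37 °C. Acrylamide (0–800 mM) was added sequentially with or without a fixed level of test compound. Dansyl emission was recorded with excitation at 345 nm. Data were fitted to linear or quadratic Stern–Volmer equations.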

[5] = target: T2, FXIa (Homo sapiens, UniProt P03951); assay: Fluorescence titration, intrinsic tryptophan fluorescence of FXIa; type: binding
T2 sequence (P03951 388-625 limits assumed): as the sequence (P03951 388-625 limits assumed) above
T2 sequence (P03951 19-387 limits assumed): as the sequence (P03951 19-387 limits assumed) above

[6] = target: T2, FXIa; assay: FXIa inhibition with sub-optimal chromogenic substrate Spectrozyme TH; type: biochemical
[7] = target: T2, FXIa; assay: Direct inhibition of FXIa, S-2366 chromogenic substrate hydrolysis; type: biochemical
Procedure, shortened: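 Full-length wild-type purified human FXIa hydrolysing chromogenic substrate S-2366 in 20 mM Tris-HCl, pH 7.4, 37 °C, with varying test compound. Activity taken as the initial rate of absorbance increase at 405 nm. A logistic dose–response equation fitted to residual protease activity gave IC50, efficacy (ΔY) and Hill slope.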

[8] = target: human, wild-type, full-length FXIa (Homo sapiens, UniProt P03951); assay: Michaelis-Menten kinetics of S-2366 hydrolysis by FXIa in the presence of SCI; type: biochemical; conditions: pH 7.4, 37 °C
Sequence of human, wild-type, full-length FXIa (P03951 388-625 limits assumed): as the sequence (P03951 388-625 limits assumed) above
Sequence of human, wild-type, full-length FXIa (P03951 19-387 limits assumed): as the sequence (P03951 19-387 limits assumed) above

[9] = FeCl3-induced arterial thrombosis model in rats; type: in vivo, rat
Procedure, shortened: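 Female Wistar rats (~250 g), under ketamine/xylazine with isoflurane maintenance. Test compound (250, 500 or 2000 μg/rat) or enoxaparin in PBS was infused into the tail vein. After 5 min, 10% FeCl3-soaked filter paper was applied to the exposed abdominal aorta between two sutures for 10 min. The clot matured 15 min, sutures were tightened, and thrombus wet and dry weights recorded.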

[10] = target: FXIIa (Homo sapiens, UniProt P00748); assay: Chromogenic substrate hydrolysis assay, FXIIa; type: biochemical
Sequence of FXIIa (P00748 373-615 limits assumed): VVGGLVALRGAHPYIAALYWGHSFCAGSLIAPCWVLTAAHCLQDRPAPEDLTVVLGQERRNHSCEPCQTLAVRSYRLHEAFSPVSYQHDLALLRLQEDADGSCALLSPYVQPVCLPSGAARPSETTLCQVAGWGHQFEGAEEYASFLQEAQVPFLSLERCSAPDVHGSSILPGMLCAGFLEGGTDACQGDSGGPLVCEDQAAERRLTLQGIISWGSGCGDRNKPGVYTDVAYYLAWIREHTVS
Procedure, shortened: (§1)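 Each purified human protease was tested against varying test compound levels under optimal conditions taken from the literature. A chromogenic substrate was used, except for FXIIIa, which used a fluorescence bisubstrate format. Protease activity versus concentration was fitted by non-linear regression to a logistic equation, giving IC50, efficacy (ΔY) and Hill slope.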

[11] = Rat tail bleeding; type: in vivo
[12] = target: FIXa (Homo sapiens, UniProt P00740); assay: Chromogenic substrate hydrolysis assay, FIXa; type: biochemical
Sequence of FIXa (P00740 227-461 limits assumed): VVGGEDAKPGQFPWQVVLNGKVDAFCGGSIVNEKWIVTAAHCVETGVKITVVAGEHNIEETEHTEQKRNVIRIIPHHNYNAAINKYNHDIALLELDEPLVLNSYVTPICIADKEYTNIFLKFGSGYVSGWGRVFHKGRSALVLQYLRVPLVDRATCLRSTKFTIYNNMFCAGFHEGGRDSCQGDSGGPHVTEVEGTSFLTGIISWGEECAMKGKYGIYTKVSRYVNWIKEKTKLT
Sequence of FIXa (P00740 47-191 partner limits assumed): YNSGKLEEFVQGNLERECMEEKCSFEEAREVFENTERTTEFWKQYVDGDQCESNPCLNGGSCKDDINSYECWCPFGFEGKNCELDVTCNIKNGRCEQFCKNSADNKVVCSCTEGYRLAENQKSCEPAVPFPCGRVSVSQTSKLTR
Procedure, shortened: as §1

[13] = target: T3, Thrombin (Homo sapiens, UniProt P00734); assay: Thrombin inhibition with sub-optimal chromogenic substrate S-2366; type: biochemical
[14] = test system: human plasma; assay: Prothrombin time; type: biochemical; conditions: even at 150 μM
Procedure, shortened: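 One-stage recalcification clotting assay of human plasma containing varying levels of test compound. Clotting was started with Thromboplastin-D and CaCl2 at 37 °C and time to clot recorded. Clotting time versus concentration was fitted with a quadratic equation to give the concentration that doubles clotting time.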

[15] = target: rFXIa-FLABS1 (Homo sapiens, UniProt P03951); type: biochemical
Sequence of rFXIa-FLABS1 (P03951 388-625 limits assumed): as the sequence (P03951 388-625 limits assumed) above

[16] = test system: Trypsin; assay: Chromogenic substrate hydrolysis assay, trypsin; type: biochemical, human
Procedure, shortened: as §1

[17] = target: T1, DEGR-FXIa; assay: Fluorescence titration, dansyl fluorescence of DEGR-FXIa; type: binding; conditions: pH 7.4, 37 °C
[18] = target: rFXIa-FLABS2 (Homo sapiens, UniProt P03951, K547A/R548A/R550A); type: biochemical
Sequence of rFXIa-FLABS2 (P03951 388-625 K547A/R548A/R550A limits assumed): as the sequence (P03951 388-625 limits assumed) above, with K160A, R161A, R163A counted along it
Sequence of rFXIa-FLABS2 (P03951 19-387 limits assumed): as the sequence (P03951 19-387 limits assumed) above

[19] = Thromboplastin-induced venous thrombosis model in rats; type: in vivo; conditions: 250 μg per rat
[20] = test system: HT-29 colorectal cell line; conditions: HT-29, SCI as high as 100 μM; cited from earlier work
[21] = test system: human plasma; assay: Activated partial thromboplastin time; type: biochemical
[22] = Mouse tail bleeding; type: in vivo; conditions: IV 35 μg/mouse SCI vs 300 μg enoxaparin
Procedure, shortened: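 Test compound or enoxaparin comparator was given IV, then the tail was transected. Blood loss (mg) and time to cessation of bleeding were measured, with n = 4–7 per group. Groups were compared by two-tailed t-tests with unequal variance.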

[23] = test system: human whole blood; assay: Hemostasis analysis; conditions: ex vivo
Procedure, shortened: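 Citrated human whole blood was spiked with varying levels of test compound or enoxaparin and recalcified with CaCl2. A cone was lowered into the blood, and tension from platelets attaching within the fibrin meshwork was recorded automatically as platelet contractile force, thrombin generation time and clot elastic modulus.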

[24] = target: Plasma Kallikrein (Homo sapiens, UniProt P03952); assay: Chromogenic substrate hydrolysis assay, plasma kallikrein; type: biochemical
Procedure, shortened: as §1

[25] = target: T3, Thrombin; assay: Chromogenic substrate hydrolysis assay, thrombin; type: biochemical
Procedure, shortened: as §1

[26] = test system: rat plasma; assay: APTT of rat plasma; type: biochemical
[27] = target: FXIIIa (Homo sapiens, UniProt P00488); assay: Fluorescence-based bisubstrate assay, FXIIIa; type: biochemical
Procedure, shortened: as §1

[28] = target: Plasmin (Homo sapiens, UniProt P00747); assay: Chromogenic substrate hydrolysis assay, plasmin; type: biochemical
Procedure, shortened: as §1

[29] = target: FXa (Homo sapiens, UniProt P00742); assay: Chromogenic substrate hydrolysis assay, FXa; type: biochemical
Procedure, shortened: as §1

[30] = test system: plasma; assay: Plasma clotting times in the presence of added FXI neutralizing antibody; type: biochemical; conditions: antibody 9 μg per 300 μL; SCI as high as 100 μM
Procedure, shortened: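 Plasma APTT was measured by a one-stage recalcification assay at 37 °C, with clotting initiated by CaCl2. Plasma contained FXI-neutralizing antibody at 9 μg per 300 μL, and test compound was varied over a wide concentration range.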

[31] = test system: human plasma deficient of antithrombin and heparin cofactor II; assay: Clotting of human plasma deficient of antithrombin or heparin cofactor II; type: biochemical; conditions: plasma deficient in antithrombin or heparin cofactor II
[32] = target: FVIIa/TF (Homo sapiens, UniProt P08709); assay: Chromogenic substrate hydrolysis assay, FVIIa/TF; type: biochemical
Sequence of FVIIa/TF (P08709 213-466 limits assumed): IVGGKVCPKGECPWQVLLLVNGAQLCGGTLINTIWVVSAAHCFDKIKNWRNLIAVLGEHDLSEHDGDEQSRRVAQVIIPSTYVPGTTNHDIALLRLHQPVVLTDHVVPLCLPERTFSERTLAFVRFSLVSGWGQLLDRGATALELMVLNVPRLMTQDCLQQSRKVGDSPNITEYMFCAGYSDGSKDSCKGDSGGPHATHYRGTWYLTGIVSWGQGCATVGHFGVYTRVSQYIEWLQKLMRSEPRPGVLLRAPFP
Sequence of FVIIa/TF (P08709 61-212 partner limits assumed): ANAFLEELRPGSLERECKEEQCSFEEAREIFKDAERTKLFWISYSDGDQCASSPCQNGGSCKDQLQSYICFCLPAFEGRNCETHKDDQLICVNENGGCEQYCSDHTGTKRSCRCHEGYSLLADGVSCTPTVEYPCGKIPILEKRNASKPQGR
Sequence of FVIIa/TF (P13726 33-295 partner): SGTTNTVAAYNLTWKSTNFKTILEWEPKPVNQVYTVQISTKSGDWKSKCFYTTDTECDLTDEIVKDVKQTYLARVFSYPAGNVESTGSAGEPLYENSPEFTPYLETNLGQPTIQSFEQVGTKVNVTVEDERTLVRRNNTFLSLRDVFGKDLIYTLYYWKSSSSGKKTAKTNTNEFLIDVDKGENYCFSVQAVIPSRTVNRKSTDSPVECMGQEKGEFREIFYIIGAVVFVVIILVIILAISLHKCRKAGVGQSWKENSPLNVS
Procedure, shortened: as §1

[33] = target: T2, FXIa; assay: Competition between SCI and UFH, S-2366 hydrolysis assay; type: biochemical; conditions: UFH increased from 0 to 150 μM; pH 7.4, 37 °C
Procedure, shortened: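 Purified full-length human FXIa hydrolysing S-2366 in 20 mM Tris-HCl, pH 7.4, 37 °C, read as initial rate of absorbance rise at 405 nm. Inhibition curves were run with unfractionated heparin at 0, 5, 50 or 150 μM. Fitted to a logistic dose–response equation for IC50, ΔY and Hill slope.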

[34] = test system: Chymotrypsin; assay: Chromogenic substrate hydrolysis assay, chymotrypsin; type: biochemical, human
Procedure, shortened: as §1

[35] = target: rFXIa-FLWT (Homo sapiens, UniProt P03951); assay: Direct inhibition of recombinant full-length wild type FXIa, S-2366 hydrolysis; type: biochemical; conditions: pH 7.4, 37 °C
[36] = target: T2, FXIa; assay: FXIa cleavage of macromolecular substrate FIX to FIXa; type: biochemical

In the case of `O=S(=O)(O)OC[C@H]1O[C@@](COS(=O)(=O)O)(O[C@H]2O[C@H](COS(=O)(=O)O)[C@@H](OS(=O)(=O)O)[C@H](OS(=O)(=O)O)[C@H]2OS(=O)(=O)O)[C@@H](OS(=O)(=O)O)[C@@H]1OS(=O)(=O)O` [SOS, sucrose octasulfate], the “restoration potency (EC50)” value [1] is reported as 750 µg/mL and the “restoration yield (ΔY) of FXIa activity” value [1] is reported as ~ 39%.
With polybrene the “restoration potency (EC50)” value [1] was 0.4 µg/mL and the “restoration yield (ΔY) of FXIa activity” value [1] was ~ 88%.
With protamine sulfate the “restoration potency (EC50)” value [1] was 14.0 µg/mL and the “restoration yield (ΔY) of FXIa activity” value [1] was ~ 69%.
With sulfated chiro-inositol [SCI] the “highest dose studied relative to effective dose” value ([2]; 25 mg/animal, no bleeding or cellular toxicity) was over 100 fold, the “tolerability (mobility, weight loss, bleeding)” value ([2]; rats, 5, 10 and 25 mg per animal IV, n=3/group, 7 days observation) was “well tolerated” and the “effect on TEG parameters” value [3] was “increase time to initial fibrin formation, while decrease all other parameters”. The “dansyl fluorescence of SCI–DEGR-FXIa complex on acrylamide addition” value [4] was “remained invariant”, the Kd ([5]; intrinsic fluorescence, pH 7.4, 37 °C) was 0.063 ± 0.011 µM and the “saturating increase in intrinsic fluorescence” value ([5]; pH 7.4, 37 °C) was 133%. For the same molecule, the “stoichiometry of SCI binding to dimeric FXIa” value ([5]; spectrofluorometric titration) was 1.83±0.08, the “inhibition of FXIa with Spectrozyme TH” value [6] was “potent inhibition” and the “potency relative to SPGG (better)” value ([7]; FXIa inhibition) was ~ 2 fold and 2 fold. The “efficacy of FXIa inhibition” value ([7]; S-2366, pH 7.4, 37 °C) was 100%, the IC50 ([7]; full length, wild type, purified human FXIa, S-2366, pH 7.4, 37 °C) was 0.28 ± 0.01 µM and the IC50 ([7]; read-out: potency of FXIa inhibition) was 0.28 µM and ~0.28 µM. For the same molecule, the “decrease of VMAX” value [8] was ~ 4 fold, the “VMAX in the presence of SCI” value ([8]; decreased from 52.1) was 14.2 mAU/min and the “wet weight of thrombus lower than negative control (PBS)” value ([9]; 250 μg per rat) was ~ 33%. The “wet weight of thrombus” value ([9]; 250 μg per rat, n=14, PBS 43.35±2.63 mg) was 28.85 ± 2.12 mg, the “decrease of average dry thrombus weight vs PBS” value ([9]; 500 or 2000 μg/animal) was 55–63% and the “decrease of average wet thrombus weight vs PBS” value ([9]; 500 or 2000 μg/animal) was 53–55%. It also gave an IC50 [10] of over 50 µM, a blood loss ([11]; 250 μg/rat IV, n=15, PBS 147±29 mg) of 119 ± 41 mg and a tail bleeding time ([11]; 250 μg/rat, PBS 13±4) of 14 ± 4 min. The IC50 [12] was over 65 µM, the “inhibition of thrombin with S-2366” value [13] was “essentially no inhibition” and the “impact on the PT” value [14] was “minimal”. The “potency relative to rFXIa-FLWT” value [15] was “essentially identical”, the IC50 ([15]; full length FXIa missing A3 domain's HBS) was 3 ± 0.2 µM and the IC50 [16] was over 50 µM. For the same molecule, the “increase in dansyl fluorescence” value [17] was 152%, the Kd ([17]; read-out: affinity (KD), dansyl fluorescence) was 0.025 µM and the “reduction in efficacy relative to rFXIa-FLWT” value [18] was ~ 20%. The “weaker inhibition relative to rFXIa-FLWT” value [18] was ~ 5 fold, the IC50 ([18]; full length FXIa missing catalytic domain's HBS) was 20.7 ± 3.6 µM and the “reduction of average dry weight of thrombus” value [19] was 48%. For the same molecule, the “wet weight of thrombus less than PBS group” value [19] was ~ 42%, the “wet weight of thrombus” value ([19]; n=13, PBS 38.61±3.56 mg) was 22.46 ± 1.14 mg and the “cellular toxicity (cell death)” value [20] was “No significant adverse effect”. For the same molecule, the “concentration for 2-fold increase in APTT” value [21] was 32.2 µM, the “blood loss and bleeding time” value [22] was “much lower than that induced by enoxaparin” and the “effect on HAS parameters” value [23] was “reduced platelet contractile force and clot elastic modulus, whereas prolonged force onset time”. For the same molecule, the IC50 [24] was over 65 µM, the IC50 [25] was over 40 µM and the “effect on APTT of rat plasma” value [26] was “preferentially enhance APTT”. It also gave an IC50 [27] of over 90 µM, an IC50 [28] of over 40 µM and an IC50 [29] of over 40 µM. For the same molecule, the “effect on plasma clotting times with FXI neutralizing antibody” value [30] was “did not significantly impact plasma clotting times”, the “effect on APTT of serpin-deficient plasma” value [31] was “preferentially prolonged the APTT” and the IC50 [32] was over 50 µM. For the same molecule, the reversibility with protamine ([1]; protamine as antidote) was over 50%, the “increase of IC50 of FXIa inhibition with UFH” value [33] was ~ 6 fold and the IC50 [34] was over 40 µM. The IC50 [35] was 4.2 ± 0.6 µM and the “inhibition of FXIa cleavage of FIX to FIXa” value [36] was “dose-dependently inhibited”.
